Experimental data: ChEMBL document CHEMBL1142259, “Design and synthesis of novel potent and selective integrin alphanubeta3 antagonists--novel synthetic routes to isoquinolinone, benzoxazinone, and quinazolinone acetates” (Bioorg Med Chem Lett, 2008)

Experiments:
Integrin alpha-V/beta-3 = Integrin alpha-V/beta-3 (Homo sapiens, UniProt P05106+P06756); assay: Displacement of vitronectin from integrin alphavbeta3 receptor; assay type: protein-complex assay
Procedure, shortened: (§1)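 Ligand displacement from the isolated integrin receptor: vitronectin for αvβ3 and fibrinogen for αIIbβ3. IC50 reported as the mean of three experiments. Intra-assay variation <10%; inter-assay variation < factor 2.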

[1] = Apparent permeability across human Caco-2 cells; assay type: ADME, cell-based
Procedure, shortened: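 Apparent permeability coefficient (Papp) measured in Caco-2 monolayers. n = 2, intra-assay variation <20%. Papp >2e-7 cm/s is classed as medium transport and >2e-6 cm/s as high transport.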

[2] = biological target: Integrin alpha-IIb/beta-3 (Homo sapiens, UniProt P05106+P08514); assay: Displacement of fibrinogen from integrin alpha2bbeta3 receptor; assay type: protein-complex assay; procedure, shortened: as §1
[3] = biological target: Integrin alpha-5/beta-1 (Homo sapiens) (UniProt P05556+P08648); assay: Inhibition of integrin alpha5beta1 receptor mediated cellular binding to fibronectin at 10 uM; assay type: protein-complex assay

Chain of Integrin alpha-V/beta-3 (P05106 27-788 limits assumed): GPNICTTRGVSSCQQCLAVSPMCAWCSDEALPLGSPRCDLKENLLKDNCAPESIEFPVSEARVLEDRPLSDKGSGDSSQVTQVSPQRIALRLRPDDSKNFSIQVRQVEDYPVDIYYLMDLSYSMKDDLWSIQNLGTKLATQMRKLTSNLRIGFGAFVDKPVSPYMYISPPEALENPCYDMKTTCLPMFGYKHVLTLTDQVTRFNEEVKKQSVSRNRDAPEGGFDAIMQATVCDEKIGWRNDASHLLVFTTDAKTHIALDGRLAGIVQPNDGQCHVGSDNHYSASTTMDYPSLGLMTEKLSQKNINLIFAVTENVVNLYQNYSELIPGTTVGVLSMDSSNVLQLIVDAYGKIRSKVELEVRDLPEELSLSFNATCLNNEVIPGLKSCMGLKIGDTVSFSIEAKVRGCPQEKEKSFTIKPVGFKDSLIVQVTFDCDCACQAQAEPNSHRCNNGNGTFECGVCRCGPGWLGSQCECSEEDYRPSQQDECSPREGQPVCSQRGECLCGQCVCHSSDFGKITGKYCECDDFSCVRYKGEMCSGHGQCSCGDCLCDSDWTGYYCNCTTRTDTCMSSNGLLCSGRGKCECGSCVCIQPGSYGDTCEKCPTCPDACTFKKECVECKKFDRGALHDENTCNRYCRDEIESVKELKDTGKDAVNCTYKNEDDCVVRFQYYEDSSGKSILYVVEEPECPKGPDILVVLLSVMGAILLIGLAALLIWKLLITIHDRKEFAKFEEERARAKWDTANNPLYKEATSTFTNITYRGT
Chain of Integrin alpha-V/beta-3 (P06756 31-889 limits assumed): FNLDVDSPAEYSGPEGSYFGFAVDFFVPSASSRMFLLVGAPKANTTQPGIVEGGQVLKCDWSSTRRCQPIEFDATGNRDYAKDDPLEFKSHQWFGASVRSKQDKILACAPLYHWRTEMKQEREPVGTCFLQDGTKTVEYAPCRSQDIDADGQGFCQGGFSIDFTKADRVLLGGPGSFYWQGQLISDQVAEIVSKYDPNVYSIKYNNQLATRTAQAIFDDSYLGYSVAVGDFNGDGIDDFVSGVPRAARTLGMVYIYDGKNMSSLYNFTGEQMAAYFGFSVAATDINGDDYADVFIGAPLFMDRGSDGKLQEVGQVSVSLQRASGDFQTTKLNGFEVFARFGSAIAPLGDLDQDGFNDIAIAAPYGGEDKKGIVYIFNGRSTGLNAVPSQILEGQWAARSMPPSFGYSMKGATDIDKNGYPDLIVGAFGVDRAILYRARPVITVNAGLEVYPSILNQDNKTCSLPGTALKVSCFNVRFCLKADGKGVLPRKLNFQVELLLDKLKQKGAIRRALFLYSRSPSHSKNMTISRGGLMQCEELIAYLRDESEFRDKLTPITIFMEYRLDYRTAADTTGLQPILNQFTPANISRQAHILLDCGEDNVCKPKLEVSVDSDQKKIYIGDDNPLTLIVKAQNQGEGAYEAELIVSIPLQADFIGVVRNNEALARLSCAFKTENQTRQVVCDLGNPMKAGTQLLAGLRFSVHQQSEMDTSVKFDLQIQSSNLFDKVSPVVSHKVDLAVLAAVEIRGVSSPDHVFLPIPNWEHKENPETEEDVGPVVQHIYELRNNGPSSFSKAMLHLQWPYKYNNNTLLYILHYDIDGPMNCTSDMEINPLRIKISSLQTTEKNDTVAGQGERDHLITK
Chain of Integrin alpha-V/beta-3 (P06756 891-1048 limits assumed): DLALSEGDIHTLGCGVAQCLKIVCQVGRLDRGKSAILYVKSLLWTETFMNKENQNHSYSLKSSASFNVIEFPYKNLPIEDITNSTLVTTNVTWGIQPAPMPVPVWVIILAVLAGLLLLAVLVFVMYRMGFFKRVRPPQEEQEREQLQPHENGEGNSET
Chain of Integrin alpha-IIb/beta-3 (P05106 27-788 limits assumed): as the sequence (P05106 27-788 limits assumed) above
Chain of Integrin alpha-IIb/beta-3 (P08514 32-887 limits assumed): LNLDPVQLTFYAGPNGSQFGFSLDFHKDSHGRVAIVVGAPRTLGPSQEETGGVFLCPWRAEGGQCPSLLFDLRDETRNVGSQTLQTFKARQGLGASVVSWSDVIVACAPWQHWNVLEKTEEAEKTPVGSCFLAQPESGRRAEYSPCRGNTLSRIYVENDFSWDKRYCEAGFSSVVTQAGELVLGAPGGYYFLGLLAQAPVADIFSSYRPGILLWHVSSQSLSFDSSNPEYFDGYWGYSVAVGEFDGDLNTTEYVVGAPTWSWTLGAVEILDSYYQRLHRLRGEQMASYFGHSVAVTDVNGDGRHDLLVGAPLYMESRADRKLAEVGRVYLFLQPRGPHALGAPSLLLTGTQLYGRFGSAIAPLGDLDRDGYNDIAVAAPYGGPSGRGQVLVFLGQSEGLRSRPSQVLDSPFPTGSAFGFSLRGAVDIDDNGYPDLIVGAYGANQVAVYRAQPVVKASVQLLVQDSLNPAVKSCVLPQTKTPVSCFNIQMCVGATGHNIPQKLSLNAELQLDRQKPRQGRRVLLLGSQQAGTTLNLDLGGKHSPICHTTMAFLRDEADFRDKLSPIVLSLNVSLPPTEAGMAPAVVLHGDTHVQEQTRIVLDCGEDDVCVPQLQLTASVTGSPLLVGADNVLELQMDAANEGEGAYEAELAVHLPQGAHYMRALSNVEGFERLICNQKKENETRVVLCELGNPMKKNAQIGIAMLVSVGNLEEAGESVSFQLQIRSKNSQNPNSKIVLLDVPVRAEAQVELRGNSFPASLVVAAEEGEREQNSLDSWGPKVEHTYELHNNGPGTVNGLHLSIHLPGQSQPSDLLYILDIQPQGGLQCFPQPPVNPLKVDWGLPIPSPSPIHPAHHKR
Chain of Integrin alpha-IIb/beta-3 (P08514 891-1039 limits assumed): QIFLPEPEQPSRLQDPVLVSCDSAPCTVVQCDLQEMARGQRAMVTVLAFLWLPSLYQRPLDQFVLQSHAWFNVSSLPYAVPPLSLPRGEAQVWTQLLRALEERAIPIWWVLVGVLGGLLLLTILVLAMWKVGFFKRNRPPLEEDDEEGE

Structure (SMILES) | IC50 (Integrin alpha-V/beta-3) [nM] | other results
O=C(O)CCc1cc(=O)n(CC(=O)NCC2CCC(Nc3nc4ccccc4[nH]3)CC2)c2ccccc12 (trans isomer) | 1000 | 
O=C(O)CC1CCN(CC(=O)NCC2CCC(Nc3nc4ccccc4[nH]3)CC2)C(=O)c2ccccc21 (centres undefined) | 11 | 
O=C(O)CC1NC(=O)N(CC(=O)NCc2ccc(Nc3nc4ccccc4[nH]3)cc2)c2ccccc21 (centres undefined) | 37 | 
O=C(O)CC1CCC(=O)N(CC(=O)NCC2CCC(Nc3nc4ccccc4[nH]3)CC2)c2ccccc21 (centres undefined) | 1.5 | 
O=C(O)Cc1cc(=O)n(CC(=O)NCc2ccc(Nc3nc4ccccc4[nH]3)cc2)c2ccccc12 | 50 | 
O=C(O)CC1CC(=O)N(CC(=O)NCC2CCC(Nc3nc4ccccc4[nH]3)CC2)c2ccccc21 (trans isomer) | 7.4 | 
O=C(O)Cc1cc(=O)n(CC(=O)NCC2CCC(Nc3nc4ccccc4[nH]3)CC2)c2ccccc12 (centres undefined) | 10 | 
O=C(O)CC1CN(CC(=O)NCc2ccc(Nc3nc4ccccc4[nH]3)cc2)C(=O)c2ccccc21 (centres undefined) | 10000 | 
O=C(O)CCC1CC(=O)N(CC(=O)NCC2CCC(Nc3nc4ccccc4[nH]3)CC2)c2ccccc21 (centres undefined) | 27 | 
O=C(O)CC1OC(=O)N(CC(=O)NCC2CCC(Nc3nc4ccccc4[nH]3)CC2)c2ccccc21 (centres undefined) | 0.7 | Papp [1]: 3.23 ×10⁻⁶ cm/s; IC50 [2]: > 10000 nM; inhibition [3]: 25%
O=C(O)CC1CCN(CC(=O)NCc2ccc(Nc3nc4ccccc4[nH]3)cc2)C(=O)c2ccccc21 (centres undefined) | 122 | 
O=C(O)CC1CC(=O)N(CC(=O)NCc2ccc(Nc3nc4ccccc4[nH]3)cc2)c2ccccc21 (centres undefined) | 50 | 
O=C(O)CC1CN(CC(=O)NCC2CCC(Nc3nc4ccccc4[nH]3)CC2)C(=O)c2ccccc21 (trans isomer) | 10000 | 
O=C(O)CCc1cc(=O)n(CC(=O)NCc2ccc(Nc3nc4ccccc4[nH]3)cc2)c2ccccc12 | 500 | 
O=C(O)CC1CCC(=O)N(CC(=O)NCc2ccc(Nc3nc4ccccc4[nH]3)cc2)c2ccccc21 (centres undefined) | 4.4 | 
O=C(O)CC1OC(=O)N(CC(=O)NCc2ccc(Nc3nc4ccccc4[nH]3)cc2)c2ccccc21 (centres undefined) | 4.2 | Papp [1]: 3.48 ×10⁻⁶ cm/s; IC50 [2]: > 10000 nM; inhibition [3]: 8%
O=C(O)CCC1CC(=O)N(CC(=O)NCc2ccc(Nc3nc4ccccc4[nH]3)cc2)c2ccccc21 (centres undefined) | 5000 | 
O=C(O)CC1NC(=O)N(CC(=O)NCC2CCC(Nc3nc4ccccc4[nH]3)CC2)c2ccccc21 (trans isomer) | 13 | 
